# Screening data as filed in PubChem BioAssay.
# PfG6PD inh – PfG6PD (Plasmodium falciparum) enzyme inhibition. 350,000 tested, 0.78% active. inhibition, % at 20 µM. PfGluPho enzyme, NADPH resazurin-diaphorase fluorescence;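 active means inhibition reaching at least a set limit at 20 µM in the primary screen, cut at about 59% in these data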
# Apaf1 inhib – inhibitors of human Apaf-1 apoptosome; O14727; reconstituted apoptosome caspase-3 activity, DEVD-Rh110 fluorescence; inhibition, % at 20 µM; 330,000 tested, 0.71% active; active means inhibition of at least 40% at 20 µM
#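 System – cell-free apoptosome with Apaf-1, procaspase-3 and caspase-9 · Buffer or medium – pH 7.5 Hepes buffer with CHAPS, BSA, DTT · Also added – cytochrome c with DEVD-Rh110 · Times – 30 min compound preincubation, 50 min activation, room temperature · Technique – Rh110 fluorescence intensity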
# EBNA-1 inh – blocks EBNA-1 binding to DNA; EBNA-1 DNA binding, fluorescence polarization; inhibition, % at 14.8 µM; 300,000 tested, 0.34% active; AID 1950; in the data active means inhibition above about 28%
# UBC13 polyUb – human UBC13 polyubiquitination inhibition; AID 485273; 330,000 tested, 0.47% active; UBC13 polyubiquitin chain formation, TR-FRET; inhibition, % at 20 µM; P61088; in the data active means inhibition above about 45%, passing the limit was not always enough
# ZTA DNA inh – ZTA (EBV) inhibition in EBNA-1 counter-screen; P03206; ZTA-DNA binding, fluorescence polarization; inhibition, % at 11 µM; 320,000 tested, 0.15% active; AID 2234; in the data active means inhibition above about 33%
# M18AAP inhibitor – blocks P. falciparum M18 aspartyl aminopeptidase | recombinant PfM18AAP, H-Glu-NHMec fluorogenic cleavage | 290,000 tested, 1.2% active | inhibition, % at 7.35 µM;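 active means inhibition above the campaign mean inhibition over all tested compounds plus 3 SD, cut at about 28% in these data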
# EBNA-1 inh conf – EBNA-1 (EBV) inhibition, confirmation; Recombinant EBNA-1 DBD, Cy5-DNA fluorescence polarization; AID 2292; inhibition, % at 14.8 µM; shares compounds with EBNA-1 inh; 830 tested, 35% active;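 active means mean inhibition across replicates above a set limit taken from the earlier primary screen, cut at about 28% in these data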
# ZTA counter trip – counter-screen for EBNA-1 inhibitors: Epstein-Barr virus ZTA inhibitors, triplicate; shares compounds with EBNA-1 inh; inhibition, % at 11.1 µM; Zta-ZRE DNA binding, Cy5 fluorescence polarization; 830 tested, under 10 active;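 active means mean inhibition over triplicates above a set limit taken from the primary EBNA-1 screen, cut at about 37% in these data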;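 further: purified full length Zta protein with Cy5 labeled ZRE DNA probe; inhibitors lower polarization by freeing the labeled DNA probe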
# Numbers stand for hits; - = inactive; . = not tested or not shown. A selection: hits, their analogues and other compounds. The true share with any hit is near 2.9%.
SMILES,PfG6PD inh,Apaf1 inhib,EBNA-1 inh,UBC13 polyUb,ZTA DNA inh,M18AAP inhibitor,EBNA-1 inh conf,ZTA counter trip
Cc1cc(C)c2cccc(NC(=S)NC(=O)c3ccccc3)c2n1,-,-,34.2,-,-,-,27.7,-
COc1ccc(NC(=O)Nc2ccc(OC)cc2)cc1,-,-,54.5,-,-,-,32.3,-
CC1=CC2=NC(=O)/C(=C\c3cn(C)c4ccccc34)C(=N)N2O1,-,-,40,-,-,-,91,-
COc1cc(C(=O)NNC(=S)NC(=O)/C=C/c2ccccc2)cc(OC)c1OC,-,-,77,-,-,-,35,-
CN1CCN(c2nc(-c3ccccn3)nc3ccccc23)CC1,-,-,63,-,-,-,-,-
Cc1cccc(Nc2nc(NCc3ccco3)nc(N)c2[N+](=O)[O-])c1,-,-,-,-,-,-,.,.
O=[N+]([O-])c1ccc(NN=Cc2cccc(O)c2)nc1,-,.,.,.,.,.,.,.
N#Cc1c2ncn(CC(=O)c3ccc(Br)cc3)c(=O)c2c2n1CCC2,-,-,28.8,-,-,-,136.1,-
CSc1nnc(C(C)c2ncc(C(F)(F)F)cc2Cl)n1C (stereo unspecified),-,-,-,-,-,-,.,.
CCCCN(C(=O)c1cc(CC)c(C)s1)c1c(N)n(CC(C)C)c(=O)[nH]c1=O,-,-,66.4,-,-,-,-,-
COc1ccccc1C(=O)Nc1ccc(-c2nnn(CC(=O)NCc3ccco3)n2)cc1,-,-,42,-,-,-,52,-
CN(CC(=O)Nc1ccccc1Cl)C(=O)COC(=O)/C=C/c1cccs1,-,-,.,-,-,.,.,.
CC(=NNC(=O)c1cccc(S(=O)(=O)N2CCOCC2)c1)c1ccc(Cl)cc1,-,-,.,-,.,.,.,.
COc1ccc(S(=O)(=O)N2CCOCC2)cc1NC(=O)c1ccccc1-c1ccc(C(F)(F)F)cc1,-,-,32,-,-,-,37,-
NS(=O)(=O)c1ccc(NC(=O)/C=C/c2ccc3c(c2)OCO3)cc1,-,-,44,-,-,-,-,-
O=C(Cn1nnc(-c2ccccc2NC(=O)c2cccs2)n1)Nc1ccccc1,-,-,28,-,-,-,47,-
O=C1CCC(C(=O)N2CCN(c3cnccn3)CC2)CN1CCc1ccc(Cl)cc1 (stereo unspecified),-,-,.,-,.,-,.,.
COc1ccc(NC(=O)c2cc(-c3cc(Cl)ccc3O)n[nH]2)c(OC)c1,-,-,32.8,-,-,-,-,-
O=C(NCC1OCCc2ccccc21)c1ccc(NC(=O)c2ccc(Cl)cc2Cl)cc1 (stereo unspecified),-,-,70,-,-,-,47,-
Cc1ccc(N2C(=O)C3C(c4ccccc4)N4CCCN4C3(C)C2=O)cc1 (stereo unspecified),-,-,-,-,-,-,.,.
Cc1onc(-c2ccccc2)c1CNC(=O)Nc1ccccc1,-,-,-,-,-,-,.,.
CCCn1c(SCC(=O)Nc2cc(S(=O)(=O)N3CCOCC3)ccc2OC)n[nH]c1=O,-,-,-,-,-,-,.,.
Cc1[nH]c2ccccc2c1/C=C/C(=O)c1ccncc1,-,-,38,-,-,-,-,-
Cc1cnc(C=O)c2cccc([N+](=O)[O-])c12,-,.,.,.,.,.,.,.
CN(C)S(=O)(=O)c1ccc(NC(=O)C2CC3C=CC2C3)cc1 (stereo unspecified),-,-,-,-,-,-,.,.
SMILES,PfG6PD inh,Apaf1 inhib,EBNA-1 inh,UBC13 polyUb,ZTA DNA inh,M18AAP inhibitor,EBNA-1 inh conf,ZTA counter trip
COc1ccccc1CNC(=O)c1ccc2nc3[nH]c4ccccc4c3nc2c1,-,-,65,-,-,-,67,-
COc1ccc(Cl)cc1NC(=O)CN1CCN(S(=O)(=O)c2ccc(F)cc2)CC1,-,-,44.4,-,-,-,91.2,-
CCCOC(=O)c1cccc(NC(=O)COc2ccc([N+](=O)[O-])cc2)c1,-,-,109,-,-,-,-,-
COc1ccc(-c2nc(SCC(=O)Nc3nccs3)c(-c3ccc(Cl)cc3)[nH]2)cc1,-,-,73.4,-,-,-,32.1,-
COc1ccc(CN2CCC(CO)(CCOc3ccccc3)CC2)cc1C,-,-,-,-,-,-,.,.
Cc1ccc(NC(=O)CSc2ccc(-c3ccc4c(c3)OCO4)nn2)cc1F,-,-,52,-,-,-,68,-
CCSc1ncc(Cl)c(C(=O)Nc2ccc(S(=O)(=O)Nc3ncccn3)cc2)n1,-,-,-,-,-,-,.,.
COc1cccc(N2CC(O)=C(c3nc4ccccc4c(=O)[nH]3)C2=N)c1,-,-,67,-,-,-,125,-
COc1ccc(O)c(/C=N/NC(=O)CCC(=O)Nc2ccc(C)cc2)c1,-,-,50,-,-,-,-,-
CC(=O)Nc1ccc(NC(=O)CSc2ccc(-c3cccs3)nn2)cc1,-,-,41,-,-,-,38,-
COc1ccc(/C=C/C(=O)OCC(=O)c2c(N)n(C)c(=O)n(C)c2=O)c(OC)c1,-,-,-,-,-,-,.,.
CC1CCCCC12NC(=O)N(CC(=O)N1CCN(C(=O)c3ccco3)CC1)C2=O (stereo unspecified),-,-,.,-,-,.,.,.
COc1ccc2cc(C(=O)/C=C/c3cc(OC)c(OC)c(OC)c3)ccc2c1,-,-,48,-,-,-,-,-
COc1cc(/C=C2\SC(N3CCC(C)CC3)=NC2=O)ccc1O,-,-,-,-,-,-,.,.
Cc1cc(C(F)(F)F)n2nc(-c3cnn(C)c3C(F)(F)F)c(Br)c2n1,-,-,-,-,-,-,.,.
CC(CCc1ccccc1)NC(=O)CN1CCN(Cc2ccccc2)C1=O (stereo unspecified),-,-,-,-,-,-,.,.
CCOC(=O)C(Cc1ccc(NC(=O)/C(=C/c2ccccc2)NC(=O)c2ccccc2)cc1)N1C(=O)c2ccccc2C1=O (stereo unspecified),-,-,40.6,-,-,-,-,-
Cc1onc(-c2c(F)cccc2Cl)c1C(=O)Nc1cc(S(=O)(=O)N2CCCCC2)ccc1O,-,.,.,.,.,.,.,.
Cc1nc2ccccc2c(=O)n1NC(=O)c1c(F)cccc1F,-,-,-,-,-,-,.,.
O=S(=O)(Nc1nc(-c2ccccc2)cs1)c1cc(Cl)ccc1Cl,-,-,31,-,-,-,-,-
Cc1ccc2nc(-c3cccnc3SCC(=O)N3c4ccccc4CC3C)[nH]c2c1 (stereo unspecified),-,-,28.4,-,-,-,29.9,-
Cc1ccccc1NC(=O)CSc1nc2ncc(Cl)cc2[nH]1,-,-,-,-,-,-,.,.
COCc1nnc(NC(=O)C2CCN(C(=O)c3ccco3)CC2)s1,-,-,-,-,-,-,.,.
COC(=O)[C@]1(C)N[C@H](CN(C)C(=O)c2ccc(C)cc2)[C@@H]2C(=O)N(Cc3ccccc3)C(=O)[C@@H]21,-,-,.,-,.,.,.,.
COc1ccc2ccc(OC)c(/C=N/n3cnnc3)c2c1,-,-,-,-,-,-,.,.
